Consider two compounds from ChEMBL document CHEMBL1142488, “Synthesis of N-substituted 5-[2-(N-alkylamino)ethyl]dibenzo[c,h][1,6]naphthyridines as novel topoisomerase I-targeting antitumor agents” (Bioorg Med Chem, 2008).

The subject of assay [1] is MDA-MB-435 (human). The assay can be described thus: Antitumor activity against human MDA-MB-435 cells xenografted in NCR/NU NU mouse assessed as tumor volume measured on day 49 initially dosed at 5 mg/kg, ip qd x 5/week for 1 week and dose schedule adjusted to achieve total dose of 301 mg/kg.
The subject of assay [2] is MDA-MB-435 (human). The assay can be described thus: Antitumor activity against human MDA-MB-435 cells xenografted in NCR/NU NU mouse assessed as tumor volume measured on day 28 initially dosed at 5 mg/kg, ip qd x 5/week for 1 week and dose schedule adjusted to achieve total dose of 301 mg/kg. (In general: In xenograft studies the graft and the host belong to different species.)

A short description of assay [3]: Cytotoxicity against human RPMI8402 cells after MTT assay. In kind it is functional, cell-based. The following applies: RPMI 8402. In a few lines: (§1)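 Suspension cultures at 37 °C, 5% CO2, in RPMI with 10% heat-inactivated FBS, 2 mM L-glutamine, penicillin and streptomycin. Continuous 4-day exposure to a range of drug concentrations, then MTT read-out to give IC50. Drug-free control included. At least two runs, six replicate wells each.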
For orientation: Tetrazolium assays rely on reduction of a dye to a coloured formazan, in cell work by metabolically active cells.

The nature of assay [4]: Cytotoxicity against multidrug resistant human KBH5.0 cells overexpressing BCRP after MTT assay. It counts as functional, cell-based. The following applies: KBH5.0 cell. In a few lines: (§2)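 IC50 after continuous 4-day exposure to varying drug concentrations, with MTT read at the end of day 4. A drug-free control was included. At least two runs, each in six replicate wells.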

A short description of assay [5]: Cytotoxicity against camptothecin-resistant and TOP1 deficient mouse P388/CPT45 cells after MTT assay. In kind it is functional, cell-based. As to conditions: P388CPT45. The method, boiled down:
as §1

Assay [6] relates to MDA-MB-435 (human). The assay can be described thus: Antitumor activity against human MDA-MB-435 cells xenografted in NCR/NU NU mouse assessed as tumor volume measured on day 35 initially dosed at 5 mg/kg, ip qd x 5/week for 1 week and dose schedule adjusted to achieve total dose of 301 mg/kg.
Assay [7] deals with T1, DNA topoisomerase 1 (Homo sapiens) (UniProt P11387).
T1 sequence (whole entry): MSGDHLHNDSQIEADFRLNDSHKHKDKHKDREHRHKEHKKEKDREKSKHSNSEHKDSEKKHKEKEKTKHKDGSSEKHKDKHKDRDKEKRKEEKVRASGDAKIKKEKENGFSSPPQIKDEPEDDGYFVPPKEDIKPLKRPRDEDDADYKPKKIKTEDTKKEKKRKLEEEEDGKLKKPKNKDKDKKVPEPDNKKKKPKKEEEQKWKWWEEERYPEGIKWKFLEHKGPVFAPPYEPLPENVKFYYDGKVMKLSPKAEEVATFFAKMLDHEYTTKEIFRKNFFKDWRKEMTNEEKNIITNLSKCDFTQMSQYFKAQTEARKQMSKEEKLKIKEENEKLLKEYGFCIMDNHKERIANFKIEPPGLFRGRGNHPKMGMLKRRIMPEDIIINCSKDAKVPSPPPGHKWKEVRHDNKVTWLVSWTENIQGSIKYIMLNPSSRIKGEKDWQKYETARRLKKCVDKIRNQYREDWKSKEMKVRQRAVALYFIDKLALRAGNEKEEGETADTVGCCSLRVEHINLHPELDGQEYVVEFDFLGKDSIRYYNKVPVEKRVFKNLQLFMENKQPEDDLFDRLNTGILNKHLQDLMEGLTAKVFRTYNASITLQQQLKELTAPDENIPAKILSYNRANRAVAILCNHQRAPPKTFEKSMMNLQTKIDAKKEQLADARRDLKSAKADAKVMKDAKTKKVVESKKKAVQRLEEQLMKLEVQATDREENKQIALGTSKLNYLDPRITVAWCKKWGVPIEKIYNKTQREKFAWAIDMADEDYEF
The assay can be described thus: Inhibition of human topoisomerase 1 mediated DNA cleavage assessed as effective drug concentration causing 10% YepG plasmid cleavage relative to camptothecin. The following applies: in the assay text read “relative to topotecan” for “relative to camptothecin”. The method, boiled down:
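Stopped with SDS and proteinase K, 1 h at 37 °C. Alkali-denatured with NaOH/EDTA/sucrose/bromophenol blue, then run on neutral agarose gel.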

A short description of assay [8]: Cytotoxicity against camptothecin-resistant human CPT-K5 cells after MTT assay. In kind it is functional, cell-based. The method, boiled down: as §1
Assay [9] concerns MDA-MB-435 (human). The assay can be described thus: Antitumor activity against human MDA-MB-435 cells xenografted in NCR/NU NU mouse assessed as tumor volume measured on day 7 initially dosed at 5 mg/kg, ip qd x 5/week for 1 week and dose schedule adjusted to achieve total dose of 301 mg/kg.
In assay [10] the test system is MDA-MB-435 (human). The assay can be described thus: Antitumor activity against human MDA-MB-435 cells xenografted in NCR/NU NU mouse assessed as tumor volume measured on day 14 initially dosed at 5 mg/kg, ip qd x 5/week for 1 week and dose schedule adjusted to achieve total dose of 301 mg/kg.
A further assay deals with P388. The assay can be described thus: Cytotoxicity against mouse P388 cells after MTT assay. It counts as functional, cell-based. The method, boiled down: as §1
The subject of assay [11] is MDA-MB-435 (human). The assay can be described thus: Antitumor activity against human MDA-MB-435 cells xenografted in NCR/NU NU mouse assessed as tumor volume measured on day 42 initially dosed at 5 mg/kg, ip qd x 5/week for 1 week and dose schedule adjusted to achieve total dose of 301 mg/kg.
Assay [12] deals with MDA-MB-435 (human). The assay can be described thus: Antitumor activity against human MDA-MB-435 cells xenografted in NCR/NU NU mouse assessed as tumor volume measured on day 21 initially dosed at 5 mg/kg, ip qd x 5/week for 1 week and dose schedule adjusted to achieve total dose of 301 mg/kg.
Assay [13] can be described thus: Cytotoxicity against human KB3-1 cells after MTT assay. In kind it is functional, cell-based. The following applies: KB 3-1. The method, boiled down:
as §2

The test system of assay [14] is MDA-MB-435 (Homo sapiens). The assay can be described thus: Antitumor activity against human MDA-MB-435 cells xenografted in NCR/NU NU mouse assessed as tumor volume measured on day 21 initially dosed at 1.5 mg/kg, ip qd x 3/5 days schedule. As to conditions: route intraperitoneal.
In assay [15] the test system is MDA-MB-435 (Homo sapiens). The assay can be described thus: Antitumor activity against human MDA-MB-435 cells xenografted in NCR/NU NU mouse assessed as tumor volume measured on day 49 initially dosed at 1.5 mg/kg, ip qd x 3/5 days schedule. As to conditions: route intraperitoneal.
Assay [16] can be described thus: Cytotoxicity against multidrug resistant human KBV-1 cells overexpressing MDR1 after MTT assay. In kind it is functional, cell-based. The following applies: KB-V1. The method, boiled down: as §2
The test system of assay [17] is MDA-MB-435 (human). The assay can be described thus: Antitumor activity against human MDA-MB-435 cells xenografted in NCR/NU NU mouse assessed as tumor volume measured on day 7 initially dosed at 1.5 mg/kg, ip qd x 3/5 days schedule. The following applies: route intraperitoneal.
The subject of assay [18] is MDA-MB-435 (Homo sapiens). The assay can be described thus: Antitumor activity against human MDA-MB-435 cells xenografted in NCR/NU NU mouse assessed as tumor volume measured on day 28 initially dosed at 1.5 mg/kg, ip qd x 3/5 days schedule. The following applies: route intraperitoneal.
In assay [19] the test system is MDA-MB-435 (Homo sapiens). The assay can be described thus: Antitumor activity against human MDA-MB-435 cells xenografted in NCR/NU NU mouse assessed as tumor volume measured on day 35 initially dosed at 1.5 mg/kg, ip qd x 3/5 days schedule. As to conditions: route intraperitoneal.
Assay [20] relates to MDA-MB-435 (Homo sapiens). The assay can be described thus: Antitumor activity against human MDA-MB-435 cells xenografted in NCR/NU NU mouse assessed as tumor volume measured on day 14 initially dosed at 1.5 mg/kg, ip qd x 3/5 days schedule. The following applies: route intraperitoneal.
Assay [21] concerns MDA-MB-435 (Homo sapiens). The assay can be described thus: Antitumor activity against human MDA-MB-435 cells xenografted in NCR/NU NU mouse assessed as tumor volume measured on day 42 initially dosed at 1.5 mg/kg, ip qd x 3/5 days schedule. The following applies: route intraperitoneal.

Structures are written as SMILES.

With `COc1cc2c(=O)n(CCN(C)CC(N)=O)c3c4cc5c(cc4ncc3c2cc1OC)OCO5`, the Activity with MDA-MB-435 (human) [1] stood at 527 mm3; in the assay with MDA-MB-435 (human) [2] it was 319 mm3; in the assay with MDA-MB-435 (human) [6] it was 344 mm3; in assay [7], 0.3; in the assay on MDA-MB-435 (human) [9], 147 mm3; in the assay on MDA-MB-435 (human) [10], 178 mm3. For the same compound, the Activity in the assay with MDA-MB-435 (human) [11] is listed as 434 mm3; in the assay on MDA-MB-435 (human) [12], 230 mm3. Also, the IC50 in [3] was 3 nM; in [4], 320 nM; in assay [5] it was 390 nM; in assay [8], 3500 nM; in the assay with P388, 9 nM; in assay [13] it was 10 nM.
As for `COc1cc2c(=O)n(CCN(C)C)c3c4cc5c(cc4ncc3c2cc1OC)OCO5`, the Activity in assay [14] is 145 mm³; in assay [15], 242 mm3; in the assay with MDA-MB-435 (human) [17] it was 120 mm3; in assay [18], 158 mm³; in assay [19], 175 mm³; in assay [7], 0.3. The Activity came out at 123 mm³ in assay [20] and 189 mm³ in assay [21]. The 50% inhibitory concentration (IC50) worked out at 2 nM in assay [3]; 5 nM in assay [16]; 6 nM in assay [4]; 230 nM in assay [5]; 900 nM in assay [8]; 5 nM in [13].

For orientation: IC50 means the concentration needed to halve the response being measured. A lower IC50 goes with greater potency in that assay.
